In ChEMBL document CHEMBL4513216, “Probing the Open Global Health Chemical Diversity Library for Multistage-Active Starting Points for Next-Generation Antimalarials” (ACS Infect Dis, 2020):

Experiment: Toxicity liver stage against HepG2, at 10uM
Assay type: cell-based
Parameters: test concentration 10 uM, cell line HepG2-A16-CD81EGFP
Details: human, HepG2-A16-CD81EGFP cells; read-out: INHIBITION
In short: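 Uninfected HepG2-A16-CD81EGFP cells, 3 × 10^3 per well, 1536-well, plated on prespotted compound at 10 μM final, parasite-free screening media added to match infected plates; puromycin 10 μM positive, DMSO 0.5% negative; run in parallel with 48 h PbLuc assay at 37 °C, 5% CO2; viability by CellTiter-Glo luminescence, normalized to controls.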

In order of rising cytotoxicity at 10 µM:
1. CC(O)(CCc1ccccc1)CNC(=O)c1ccc(F)cc1 (configuration not stated)  -70.3%
2. CCc1nc(C2CCCN(C(=O)c3ccc(F)cc3)C2)no1 (configuration not stated)  -40.5%
3. NC(=O)c1ccc(C2CCCNC2)nc1 (configuration not stated)  -15.1%
4. O=C(NCC1CC1)[C@H]1CC[C@@H]2[C@@H](CCN2Cc2ccoc2)O1  -14.1%
5. CCc1nc(CN2CCCC(NCc3ccc(C(N)=O)cc3)C2)no1 (configuration not stated)  -12.3%
6. Cc1nc(C2CCCN2CC(=O)N(Cc2ccsc2)C2CC2)no1 (configuration not stated)  -12.1%
7. O=C(C1CCCCC1)N1C[C@H]2CNC[C@H]2C1  -11.9%
8. Fc1cccc(Cl)c1CNCCOc1ccccn1  -11.4%
9. Cc1cn2c(n1)CCC(NC(=O)CCC1CC1)C2 (configuration not stated)  -9.69%
10. CC(C(=O)NCC1CCCCC1)S(=O)(=O)Cc1csc(-c2cccs2)n1 (configuration not stated)  -9.44%
11. Cc1cnn(CC2CCCCN2Cc2noc(C3CC3)n2)c1 (configuration not stated)  -9.32%
12. Clc1ccccc1-c1nnc(CN2CCCC2Cn2cncn2)o1 (configuration not stated)  -9.03%
13. COCc1cccc(CNCc2c(C)nn(C)c2N2CCOCC2)c1  -8.93%
14. CN(C)Cc1cc(C2CCN(C(=O)C3CCCNC3)CC2)nn1C (configuration not stated)  -8.67%
15. Cc1ccc2nnc(C(=O)NCCCn3cccn3)nc2c1  -7.93%
16. c1cnnc(N[C@@H]2CC[C@@H]3CN(Cc4ccc5[nH]ccc5c4)C[C@@H]32)c1  -7.81%
17. CC(C)c1noc(C(C)N2CCN(Cc3ccco3)CC2)n1 (configuration not stated)  -7.67%
18. CC(=O)NCC1CCN(C(=O)NCc2ccc3c(c2)OCCO3)CC1  -7.11%
19. COC(=O)CCCn1ccnc1C(C)c1ccccc1 (configuration not stated)  -6.73%
20. Cc1cnn(CCNCc2csc(-c3ccc4c(c3)OCO4)n2)c1  -6.41%
21. Cn1ccc(CN2CCC(NC(=O)NC3CCCCC3)CC2)cc1=O  -6.26%
22. Oc1ccc(Cl)cc1CNCc1cccc(C(F)(F)F)c1  -6.13%
23. OC(COCc1ccc2c(c1)OCO2)CN1CC(n2cccn2)C1 (configuration not stated)  -5.89%
24. COC(=O)N1CCCC(C(=O)N(C)C)C1 (configuration not stated)  -5.87%
25. CN1C(=O)C[C@@H]2[C@@H]1CCN2S(=O)(=O)Cc1ccccc1  -5.76%
26. CN1CCC(N(C)C(=O)c2cnn(-c3ccccc3Br)c2N)CC1  -5.63%
27. Cc1cc(N)nc(SC2CCCN(Cc3ccccc3)C2=O)n1 (configuration not stated)  -5.45%
28. CCN(CC)S(=O)(=O)CC(=O)N1CCc2ccc(Cl)cc21  -5.42%
29. Cc1ccc(S(=O)(=O)N2CCOCC2C(N)=O)c(F)c1 (configuration not stated)  -5.22%
30. CN1CCN(CCOc2ccc(NC(=O)c3ccncc3)cc2)CC1  -5.18%
31. Cc1cnn(CCNCc2ccc(F)cc2Cl)c1  -5.16%
32. Fc1ccc(CN2CCCC2Cn2cccn2)c2ncccc12 (configuration not stated)  -5.11%
33. CC(C)c1nn(C)c(N2CCOCC2)c1CNC(C)c1cccs1 (configuration not stated)  -5.06%
34. CC(c1nc(C2CC2)no1)N1CCN(Cc2ccccc2)CC1 (configuration not stated)  -5%
35. CNC(=O)C1CCN(S(C)(=O)=O)CC1  -4.81%
36. Cc1ccc(N2CCCC(NCc3cc(C)on3)C2)nn1 (configuration not stated)  -4.8%
37. O=C(COc1ccccc1)NCC1CCN(Cc2ccsc2)CC1  -4.59%
38. COc1ccccc1CC(=O)N1CCCC(n2nc(C)cc2C)C1 (configuration not stated)  -4.48%
39. Cc1noc(C)c1CN(C)C(=O)Cn1c(=O)n(C)c2ccccc21  -4.32%
40. c1ccc([C@@H]2CN(Cc3cccnc3)C[C@H]2c2cc[nH]n2)cc1  -4.24%
41. CC(Oc1ccccc1)C(=O)N1CCCN(Cc2cscn2)CC1 (configuration not stated)  -3.92%
42. CC(=O)N(C)CC(=O)NCC1(c2c(F)cccc2F)CCCC1  -3.86%
43. O=C(O)CSc1nnc(-c2ccn[nH]2)n1-c1ccccc1C(F)(F)F  -3.85%
44. Cc1ncsc1C(=O)N(C)CCc1ccncc1  -3.81%
45. CNC(=O)C1CCN(C(=O)c2cccn2Cc2cccs2)CC1  -3.74%
46. Fc1ccc(-c2nnc(CNC3CCc4ncnn4C3)o2)cc1 (configuration not stated)  -3.67%
47. Cc1ccc(-c2cnnc(NCC3CCOCC3)n2)o1  -3.64%
48. Cc1c(Cl)c(C(F)(F)F)nn1C(C)C(=O)NC1CCN(C)CC1 (configuration not stated)  -3.13%
49. Cc1cc(C(=O)N2CCCN(Cc3cnn(C)c3)CC2)no1  -2.92%
50. CN(c1ncccc1C#N)C1CCN(Cc2ccncc2)CC1  -2.86%
51. N#Cc1cccc(SCCS(N)(=O)=O)c1  -2.53%
52. CC(C)N1C(=O)CC(NC(=O)c2cc(Cl)sc2Cl)C1=O (configuration not stated)  -2.27%
53. CC(C)S(=O)(=O)N1CCC(c2cc3n(n2)[C@@H](C(F)(F)F)C[C@@H](C)N3)C1 (some centres not stated)  -1.96%
54. O=C1NCC(C(=O)Nc2ccc(=O)n(Cc3ccccc3Cl)c2)N1 (configuration not stated)  -1.73%
55. N#Cc1ncn(CC(=O)Cc2c(F)cccc2Cl)n1  -1.45%
56. CCCNC(=O)N1CCN(Cc2cc(C)no2)CC1  -1.18%
57. COc1cccc(NC(=O)CN2CCN(S(C)(=O)=O)CC2)c1  -1%
58. Cc1cnn(C2CN(CC(=O)NCCc3ccccc3)C2)c1  -0.956%
59. COc1ncccc1C(=O)Nc1ccccc1-c1ccc(=O)n(C)n1  -0.843%
60. Cc1noc(C)c1CNCC1CCN(CC(O)c2ccccc2)CC1 (configuration not stated)  -0.65%
61. Cc1ncsc1C(=O)NCCn1nc2ccccn2c1=O  0.00307%
62. N[C@H]1CN(C(=O)Cc2cc(F)cc(Cl)c2)C[C@@H]1C1CC1  0.0152%
63. Cc1ccc2cc(CNCCCO)c(=O)[nH]c2c1  0.127%
64. Cn1c(CCC(=O)N2CCC3(CCCO3)CC2)nc2cccnc21  0.592%
65. CSCC1CCCN1CCc1ccncc1 (configuration not stated)  0.684%
66. COCC(=O)N1CC[C@]2(O)CCN(C(=O)CCc3ccsc3)C[C@@H]2C1  0.689%
67. COC(=O)C1(C)CCN(C(=O)NCCc2c(C)[nH]c3ccccc23)C1 (configuration not stated)  0.807%
68. COc1ncccc1CN1C[C@@H]2C[C@@H](C(=O)NCC3CC3)N(C)[C@@H]2C1  1.2%
69. CCN(CC)C(=O)Cn1ccc2cc(NC(=O)C3CCCO3)ccc21 (configuration not stated)  1.35%
70. Cn1ccc2cc(C(=O)NC3CCOC(C)(C)C3)ccc21 (configuration not stated)  1.67%
71. c1cc(CN2CCc3c(nnn3CC3CC3)C2COCC2CC2)co1 (configuration not stated)  2.02%
72. CC(C)n1nnc(CC(=O)NCC2(c3ccccc3F)CCOCC2)n1  2.35%
73. Cc1ccc2c(c1)OC(C)CN2C(=O)c1c[nH]c(C)cc1=O (configuration not stated)  2.36%
74. CCN(Cc1cnn(CC)c1)C(=O)Cn1c(=O)ccc2ccccc21  2.37%
75. CCCC(C)N(C)Cc1nnc(-c2ccco2)o1 (configuration not stated)  2.49%
76. COc1cccc(CN(C)c2ncc(C(N)=O)cc2Cl)c1  2.53%
77. CC(C)N(Cc1cccc(Cl)c1)Cc1nnsc1Cl  2.56%
78. O=C(NCC1Cn2nnc(-c3ccoc3)c2CO1)c1ccc[nH]1 (configuration not stated)  2.61%
79. Cc1nc(C)n(CC2CCCN(CCCOc3ccccc3)C2)n1 (configuration not stated)  3.15%
80. CCN1C(=O)C(c2ccccc2)CC12CCN(S(C)(=O)=O)CC2 (configuration not stated)  3.2%
81. COc1ccc(CNC(=O)CNc2cc3c(cc2Cl)OCCCO3)cc1  3.25%
82. CCC[C@@H]1CN(Cc2c[nH]nc2-c2ccc(F)cc2)C[C@H]1NS(C)(=O)=O  3.25%
83. Cc1ccc(F)c(OC2(C(=O)O)CCN(C(=O)C3CCCC3)CC2)c1  3.33%
84. COCCC(=O)N(CCC#N)c1ccc(C)c(C)c1  3.43%
85. COc1ccc(C2CCCCCN2S(C)(=O)=O)cc1 (configuration not stated)  3.86%
86. c1cncc(CN2CCc3c(nnn3CC3CC3)C2COCC2CC2)c1 (configuration not stated)  3.88%
87. CCC(CC)c1nnc(NC(=O)NC(C)Cn2cccn2)s1 (configuration not stated)  3.91%
88. C[C@@H]1C(=O)NC[C@H]2CN(Cc3ccsc3)C[C@H]21  4.22%
89. O=C(NCc1csc(Br)c1)c1ccncc1  4.38%
90. O=C(NC1CC1)[C@@H]1CCO[C@@H]2CCN(Cc3ccsc3)C[C@H]21  4.4%
91. CNC(=O)C1CCCCN1C(=O)c1sc(-c2ccc(C)o2)nc1C (configuration not stated)  4.45%
92. CCc1nnsc1C(=O)N1CCCC(c2nc3ccccc3[nH]2)C1 (configuration not stated)  4.52%
93. CCc1ccc(CNC2(c3ccc(F)cc3)CCOCC2)o1  4.68%
94. Cc1ccc2c(cnn2CCC(=O)NCc2csc(C3CC3)n2)c1  4.88%
95. CC(C)(C)c1ccc(S(=O)(=O)CCNC(=O)c2cnccn2)cc1  4.92%
96. Cc1cc(C(=O)O)ccc1NS(=O)(=O)c1c(C)nn(C(C)C)c1C  5.31%
97. O=C(NCCCNC(=O)c1ccccc1)Nc1ccc(F)cc1F  5.55%
98. Cc1csc(CCCNC(C)CC(=O)Nc2cccc(C)c2C)n1 (configuration not stated)  5.76%
99. CN(C)C(=O)[C@@H]1C[C@@H]2CCN(Cc3ccncc3)C[C@@H]2O1  6.36%
100. Cc1nc(CCNC(=O)NC2CCCc3c2cnn3CCO)cs1 (configuration not stated)  6.68%
101. Cc1nc(C2CCCN2CCc2ccccn2)no1 (configuration not stated)  7.28%
102. COc1cc(C)nc(N2CCN(C(=O)c3cc(Cl)c[nH]3)CC2)n1  7.32%
103. CCc1nc(C2CCCN2C(=O)c2cnc3n[nH]c(C)c3c2)no1 (configuration not stated)  7.76%
104. Cc1ccc(-c2nn(-c3cccc(F)c3)cc2CN(CCO)CCO)o1  8.43%
105. COCC[C@]1(O)CCN(Cc2nnc(C)s2)C[C@H]1C  8.62%
106. CC(C(=O)Nc1nccs1)N1CCc2nn(C)c(=O)cc2C1 (configuration not stated)  9.17%
107. Nc1nccnc1C1CN(C(=O)c2ccnnc2)CCO1 (configuration not stated)  9.48%
108. CCc1cccc(CC)c1NC(=O)c1ccccc1N(C)S(C)(=O)=O  11.4%
109. CS(=O)(=O)c1ccc(NCc2ccccc2)cn1  13.2%
110. CCc1noc(CN(C)CCC(=O)Nc2ccc(C#N)c(Cl)c2)n1  22.5%
111. N#Cc1cn(CC(=O)NC2CC2)c2ccc(Br)cc2c1=O  27.4%
112. N#Cc1ccc(N2CCN(c3ncccn3)CC2)c(C(F)(F)F)c1  36.3%
